Assays:
[1] = molecular target: T1, Retinoic acid receptor alpha (Homo sapiens, UniProt P10276); experiment: Binding affinity for retinoic acid receptor alpha (RARalpha), using 9-cis-[3H]-retinoic acid
T1 sequence (P10276 whole entry): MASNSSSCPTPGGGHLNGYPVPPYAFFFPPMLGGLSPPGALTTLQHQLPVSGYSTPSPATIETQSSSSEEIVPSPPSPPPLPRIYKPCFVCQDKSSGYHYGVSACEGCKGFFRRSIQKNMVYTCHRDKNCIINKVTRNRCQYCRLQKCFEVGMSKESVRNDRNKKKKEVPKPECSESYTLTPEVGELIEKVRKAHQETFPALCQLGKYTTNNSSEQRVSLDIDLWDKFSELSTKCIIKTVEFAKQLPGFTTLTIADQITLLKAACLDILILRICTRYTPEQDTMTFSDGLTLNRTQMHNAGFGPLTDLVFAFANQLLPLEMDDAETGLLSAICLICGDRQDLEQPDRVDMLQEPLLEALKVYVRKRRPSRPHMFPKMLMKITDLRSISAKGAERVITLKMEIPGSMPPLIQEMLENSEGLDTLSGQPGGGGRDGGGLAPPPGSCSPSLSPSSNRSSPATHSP
Summary of the method: (§1)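 Scintillation proximity binding assay; Ki from competition of 2.5 nM 9-cis-RA at RXRα and RARα, with test compound up to 10 µM.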

[2] = molecular target: T2, Retinoic acid receptor RXR-alpha (Homo sapiens, UniProt P19793); experiment: Effective concentration for Retinoid X receptor alpha activity in CV-1 cells; assay type: functional, cell-based
T2 sequence (P19793 whole entry): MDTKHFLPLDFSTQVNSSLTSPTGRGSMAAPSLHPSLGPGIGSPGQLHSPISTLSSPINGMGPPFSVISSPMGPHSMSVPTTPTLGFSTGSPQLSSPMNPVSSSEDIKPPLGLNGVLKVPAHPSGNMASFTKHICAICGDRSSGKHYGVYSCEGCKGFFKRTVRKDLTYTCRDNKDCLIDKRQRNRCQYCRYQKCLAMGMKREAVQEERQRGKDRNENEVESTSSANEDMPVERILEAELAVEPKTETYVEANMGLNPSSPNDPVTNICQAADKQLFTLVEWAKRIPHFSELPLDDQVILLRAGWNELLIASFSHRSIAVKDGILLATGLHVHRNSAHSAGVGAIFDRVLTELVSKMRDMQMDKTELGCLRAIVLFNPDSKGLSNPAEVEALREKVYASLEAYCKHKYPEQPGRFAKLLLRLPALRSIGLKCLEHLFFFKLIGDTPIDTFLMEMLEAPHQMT
Summary of the method: (§2)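 CV-1 monkey kidney cells transiently transfected with a full-length hRXRα expression vector (RXRα) or a GAL4-hRARα vector (RARα), each with an RXRα- or RARα-responsive reporter gene construct. Top concentration 10 µM; EC50 calculated from the reporter response.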

[3] = molecular target: T2, Retinoic acid receptor RXR-alpha; experiment: Binding affinity for retinoid X receptor alpha (RXRalpha), using 9-cis-[3H]-retinoic acid; summary of the method: as §1
[4] = molecular target: T1, Retinoic acid receptor alpha; experiment: Effective concentration for Retinoic acid receptor alpha activity in CV-1 cells; assay type: functional, cell-based; summary of the method: as §2
[5] = molecular target: T2, Retinoic acid receptor RXR-alpha; experiment: Effective concentration for Retinoid X receptor alpha activity in CV-1 cells; Partial agonist; assay type: functional, cell-based; summary of the method: as §2

Ki [1]	EC50 [2]	Ki [3]	EC50 [4]	EC50 [5]	Compound
> 1000 nM	70 nM	79 nM			CN1Cc2oc(/C=C/C(=O)O)cc2C(c2ccc3c(c2)C(C)(C)CCC3(C)C)C1 (centres undefined)
> 1000 nM	60 nM	63 nM	> 10000 nM		CC(=CC(=O)O)c1cc2c(o1)CCCC2c1ccc2c(c1)C(C)(C)CCC2(C)C (centres undefined)
		1500 nM			O=C1NC(=O)/C(=C/c2ccc(-c3cccc(Br)c3)o2)S1
> 1000 nM		20 nM	> 10000 nM	48 nM	COc1cc2c(cc1C1CCCc3oc(/C=C/C(=O)O)cc31)C(C)(C)CCC2(C)C (centres undefined)
> 1000 nM	4 nM	20 nM	> 10000 nM		CC1(C)CCC(C)(C)c2cc(C3CCCc4oc(/C=C5/SC(=O)NC5=O)cc43)ccc21 (centres undefined)
> 1000 nM	29 nM	40 nM	> 10000 nM		Cc1cc2c(cc1C1CCCc3oc(/C=C/C(=O)O)cc31)C(C)(C)CCC2(C)C (centres undefined)
> 1000 nM	> 10000 nM	> 3000 nM			CC1(C)CCC(C)(C)c2cc(C3CCCc4oc(C(=O)O)cc43)ccc21 (centres undefined)
> 1000 nM	97 nM	200 nM	> 10000 nM		CC1(C)CCC(C)(C)c2cc(C3CCCc4sc(CCC(=O)O)cc43)ccc21 (centres undefined)

Compound	Ki [1]	EC50 [2]	Ki [3]	EC50 [4]	EC50 [5]
CC1(C)CCC(C)(C)c2cc(-c3ccc(/C=C/C(=O)O)o3)ccc21	93 nM		> 1000 nM		

— ChEMBL document CHEMBL1149144, “Structure-based design of potent retinoid X receptor alpha agonists” (J Med Chem, 2004)
